Source: PubChem (several laboratories)
This is one part of a sample in which hits are shown more often than they occur.
CD11b adhes enh – CD11b/CD18-fibrinogen binding enhancement. K562 CD11b/CD18 adhesion to fibrinogen, ATPlite luminescence. P05107+P11215. hit rate 0.07% among 93,000. activation, % at 10 µM. AID 1499;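 active = 10 µM primary screen giving 50% or more activity, confirmed by 40% or more on retest at that dose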
Target sequence (P05107 whole entry, looked up, other chains not shown): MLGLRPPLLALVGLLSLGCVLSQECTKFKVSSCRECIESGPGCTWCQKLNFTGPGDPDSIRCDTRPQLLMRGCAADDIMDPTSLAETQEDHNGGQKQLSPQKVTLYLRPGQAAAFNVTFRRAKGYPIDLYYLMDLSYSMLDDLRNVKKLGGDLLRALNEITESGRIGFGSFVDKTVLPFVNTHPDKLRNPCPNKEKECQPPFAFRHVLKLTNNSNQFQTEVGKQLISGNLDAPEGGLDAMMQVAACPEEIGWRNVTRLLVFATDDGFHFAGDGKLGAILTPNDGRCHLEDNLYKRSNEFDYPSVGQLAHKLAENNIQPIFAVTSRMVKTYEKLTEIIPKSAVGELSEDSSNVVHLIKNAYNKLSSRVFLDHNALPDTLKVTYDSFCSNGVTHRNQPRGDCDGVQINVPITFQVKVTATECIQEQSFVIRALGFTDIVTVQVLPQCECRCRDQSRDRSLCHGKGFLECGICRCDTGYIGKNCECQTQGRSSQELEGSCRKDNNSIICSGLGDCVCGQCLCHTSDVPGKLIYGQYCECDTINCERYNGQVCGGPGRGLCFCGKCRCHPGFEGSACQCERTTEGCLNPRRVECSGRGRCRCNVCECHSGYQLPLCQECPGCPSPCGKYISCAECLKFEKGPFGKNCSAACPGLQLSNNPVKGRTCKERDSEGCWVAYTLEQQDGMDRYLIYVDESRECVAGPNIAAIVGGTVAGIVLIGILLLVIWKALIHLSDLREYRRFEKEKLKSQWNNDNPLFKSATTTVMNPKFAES
CD11b adhes inh – inhibitors of human CD11b/CD18 binding to fibrinogen | P05107+P11215 | K562 CD11b/CD18 adhesion to fibrinogen, ATPlite luminescence; Mn2+ added to activate the integrin | inhibition, % at 10 µM | hit rate 0.54% among 93,000;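 active = primary inhibition of 50% or more at 10 µM, then 40% or more on retest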
Ecoli tolC – E. coli tolC mutant growth inhibition; E. coli BW25113 tolC mutant growth, OD615; growth inhibition, % at 10 µM (by protocol); hit rate 2.2% among 65,000; AID 573;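 active = growth inhibition at or above a cutoff equal to the mean over every tested compound plus 3 SD, cut at about 60% in these data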;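 also: growth measured after 20 h incubation at 37 °C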
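test system = E. coli BW25113 ΔtolC::kan bacteria | medium = LB with kanamycin 50 µg/mL | signal = OD at 615 nm | schedule = 37 °C, 20 h exposure | evaluation = % inhibition of E. coli growth | compound dosing = one dose of 10 µM final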
Ecoli WT expand – E. coli BW25113 growth inhibition, expanded screen | hit rate 0.15% among 98,000 | growth inhibition, % at 100 µM | OD600 absorbance | AID 710;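 active = growth inhibition above about 50% at one test dose, limit read from the data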;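 also: growth measured after 20 h incubation at 37 °C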
Active calls of the source: *; nt = not tested or not shown.

SMILES	CD11b adhes enh	CD11b adhes inh	Ecoli tolC	Ecoli WT expand
C=CCn1c(SCC(=O)Nc2ccc3c(c2)CCC3)nnc1-c1cccs1	2	8	77*	2
CC/C(C)=C1\SC(N2CCOCC2)=NC1=O	1	1	nt	7
C=C(C)COc1ccc(-c2[nH]ncc2Oc2ccccc2OCC)c(O)c1	-12	100	100*	9
Cc1ccc(NC(=O)CSc2nnc(Cc3cccn3C)n2-c2ccc(F)cc2)cc1	-4	5	17	6
N#Cc1ccccc1Sc1ccccc1C(=O)Nc1ccccc1	-2	-14	nt	5
Cc1nnsc1C(=O)NC(C)C12CC3CC(CC(C3)C1)C2 (stereo unspecified)	nt	nt	nt	5
Cc1ccc(OCc2nc(C#N)c(NCCCn3ccnc3)o2)cc1	-7	13	-6	1
CCOC(=O)c1sc(NC(=O)c2cccnc2)c(C#N)c1C	-9	63*	nt	-20
CCc1ccc2[nH]c(=O)c(C(c3nnnn3CCOC)N3CCN(c4ccc(F)cc4)CC3)cc2c1 (stereo unspecified)	0	-2	78*	0
O=C(Nc1nnc(-c2ccccc2)o1)c1ccc(Cl)cc1	0	16	99*	49
O=C(NC1CCCCC1)c1nc2c(nnn2Cc2ccccc2Cl)c(=O)[nH]1	nt	nt	76*	10
Cc1nn(C)c(C)c1/C=N/O	-4	-10	nt	4
COC(=O)N/N=C\c1c(C)nn(-c2ccccc2)c1Cl	2	4	nt	nt
CN(C)[C@@H]1CCC[C@@H]1OC(=O)C(c1ccccc1)c1ccccc1	2	3	nt	nt
CC(C)(C)NC(=O)C(c1ccco1)N(C(=O)Cn1nnc(-c2ccc(F)cc2)n1)c1ccccc1F (stereo unspecified)	3	-33	71*	0
Cc1ccnc(NC(=S)NC(=O)/C=C/c2ccc(Cl)cc2)c1	55	-13	nt	nt
COc1ccc(OC)c(S(=O)(=O)N2CCN(c3c(C)cccc3C)CC2)c1	-2	2	65*	-8
Cn1c(NC(=O)c2ccccc2NC(=O)C(C)(C)C)nc2ccccc21	2	-13	99*	-1
Cn1c2ccc(F)cc2c2ncn(Cc3ccco3)c(=O)c21	-1	3	nt	5
O=C(COc1ccc2oc(-c3ccccc3)cc(=O)c2c1)Nc1ccccc1	-1	14	nt	nt
Fc1ccccc1OCCSc1nnnn1-c1ccccc1	1	-2	49	1
Cc1cc(Oc2ccccc2)nc2ccc(O)cc12	-4	-8	29	23
CCOc1ccc(NS(=O)(=O)c2ccc(NS(=O)(=O)c3ccccc3)cc2)cc1	-5	-16	nt	2
Cc1cc(=O)[nH]c(-n2nc(C)cc2C)n1	0	-7	75*	57*
Cc1ccc(C(=O)C[n+]2cc(-c3ccc(C)cc3)n3c2CCCCC3)cc1	-6	54*	nt	14
SMILES	CD11b adhes enh	CD11b adhes inh	Ecoli tolC	Ecoli WT expand
COc1ccc(NC(=O)CC2C(=O)N(c3cccc(OC)c3)C(=O)N2CCC(C)C)cc1 (stereo unspecified)	2	-9	nt	-15
c1ccc(CNc2ncnc3c2cnn3-c2ccccc2)cc1	0	-1	-3	1
CCOC(=O)c1ccc(-n2c(C)nc3c(cnn3-c3ccc(Cl)cc3)c2=O)cc1	-2	39	nt	-11
CCc1ccccc1N(C)C(=O)CCc1nc(-c2ccc(C)cc2)no1	-2	29	100*	-14
Cc1ccc(S(=O)(=O)N2CCCC2C(=O)Nc2nc3ccccc3s2)cc1 (stereo unspecified)	-2	2	21	4
COc1ccccc1N1CCN(C(=O)c2cc(-c3cccc(Cl)c3)on2)CC1	-6	2	69*	-18
CN(C)c1nc(SCCOC(=O)Nc2ccccc2)nc(N(C)C)n1	2	-4	86*	-29
Cc1ccc(N(CC(=O)Nc2cccc(C)c2)S(=O)(=O)c2cccc3nonc23)cc1	-2	10	62*	-7
Cn1c(-c2ccccc2)cc2c3no[n+]([O-])c3ccc21	1	-6	95*	2
CCSc1nnc(NC(=O)c2ccccn2)s1	0	-18	100*	63*
Clc1ccc(OCCCc2nc(-c3ccncc3)no2)c(Cl)c1	-2	8	nt	16
COc1ccc(C(=O)Nn2cnc3scc(-c4cccs4)c3c2=O)c(O)c1	nt	nt	75*	-5
Cc1cccc(-n2ncc3c(N(C)C4CCCCC4)ncnc32)c1	nt	nt	94*	nt
COc1cccc2c1C(=O)O/C2=C/c1ccc2c(c1)OCO2	0	52*	nt	-9
CC1CN=C(N(C(=O)Nc2ccccc2)c2ccc(F)cc2)S1 (stereo unspecified)	4	8	nt	6
CCOc1cc(C(=S)N2CCOCC2)ccc1OS(=O)(=O)c1ccc(NC(C)=O)cc1	-10	88*	nt	-3
CCOC(=O)Nc1sc2c(c1C(=O)OCC)CCC2	-5	-9	4	4
COc1ccc(CCC(=O)N2CCCSC2=Nc2ccc(C(C)=O)cc2)cc1	-4	9	nt	nt
N#Cc1nc(-c2ccc(OCc3ccccc3Cl)cc2)oc1NCCCn1ccnc1	7	nt	100*	11
CCn1cc(C(=O)OCC(=O)OC2CC(C)CCC2C(C)C)c(=O)c2ccc(C)nc21 (stereo unspecified)	4	-4	84*	10
COc1ccc(CCNC(=O)CSc2nnc(CNC(=O)c3ccccc3F)o2)cc1OC	-3	-1	-17	-2
c1ccc(-c2nc(N3CCOCC3)c3ccccc3n2)nc1	-1	-20	11	3
COc1ccc(NC(=O)N(C2CCCCC2)C(C)c2ccco2)c(OC)c1 (stereo unspecified)	-5	5	69*	-17
O=S(=O)(Nc1nc2ccccc2nc1NCc1ccco1)c1ccc(Cl)cc1	nt	nt	96*	-5
N#Cc1nc(Cc2cccc3ccccc23)oc1NCc1ccc(F)cc1	4	5	71*	4
SMILES	CD11b adhes enh	CD11b adhes inh	Ecoli tolC	Ecoli WT expand
CCCCNC(=O)c1sc(=S)n(-c2ccccc2OC)c1N	5	-19	nt	4
Cc1cc(C)n2c(SCc3ccc(C#N)cc3)nnc2n1	3	11	-3	6
O=C(Nc1nc(-c2ccccc2)ns1)c1cccs1	-2	39	64*	-4
CCCN1CCCc2cc(CN(CCCN3CCOCC3)C(=O)Nc3ccc(OCC)cc3)ccc21	0	65*	nt	-10
CSc1ccc(S(=O)(=O)Nc2c(C)cccc2C)cc1	-6	-13	10	1
C=CCc1cc(C)ccc1OCC(O)CN1CCN(c2ccccc2)CC1 (stereo unspecified)	-3	14	67*	14
